Assay outcomes: PubChem, several laboratories
The list is not random: actives were taken first. Their share in the collection is about 2.2%.
FXIIa inh 1536: blocks human coagulation factor XIIa protease activity. P00748. purified FXIIa, Boc-QGR-AMC fluorogenic substrate, 2 h. inhibition, % at 5 µM. 220,000 compounds, 0.3% hits. AID 800; in the data active = inhibition above about 40%
Thrombin inh: thrombin (human) inhibition; alpha-thrombin, Boc-VPR-AMC fluorogenic substrate cleavage; P00734; AID 1046; inhibition, % at 5 µM; 220,000 compounds, 0.26% hits;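 active = inhibition at or above 40%; inactive = inhibition below 40%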
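System: Human alpha-thrombin protein | Medium: pH 7.5 Tris (50 mM) with NaCl 150 mM, Tween 20 0.05% | Times: Enzyme reaction carried out at room temperature | Detection: AMC fluorescence, 355/460 nm | Evaluation: Percent inhibition scaled between no-compound controls and no-enzyme blanks | Benchmarks: Enzyme without compound as high, wells lacking enzyme as low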
FXIa inh 1536: factor XIa (human) inhibition | P03951 | purified FXIa, Boc-Glu-Ala-Arg-AMC fluorogenic substrate | inhibition, % at 5 µM | 220,000 compounds, 0.14% hits | AID 798;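 active = inhibition of at least 40%; inactive = inhibition below 40%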;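 also: fluorescence of freed AMC excited at 355 nm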
Wee1 degr inh: human Wee1 degradation inhibition, primary screen; AID 1321; 220,000 compounds, 1.2% hits; P30291; reporter increase, % at 5 µM; HeLa Luc-Wee1K328M stability, luciferase luminescence; 100% = proteasome inhibitor MG132 effect;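 active = activation above the mean of all tested compounds plus 3 SD, set per screening run, cut at about 8.8% in these data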;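 also: cells exposed to compound for 20 h before luminescence read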
Target sequence (P30291 whole entry K328M): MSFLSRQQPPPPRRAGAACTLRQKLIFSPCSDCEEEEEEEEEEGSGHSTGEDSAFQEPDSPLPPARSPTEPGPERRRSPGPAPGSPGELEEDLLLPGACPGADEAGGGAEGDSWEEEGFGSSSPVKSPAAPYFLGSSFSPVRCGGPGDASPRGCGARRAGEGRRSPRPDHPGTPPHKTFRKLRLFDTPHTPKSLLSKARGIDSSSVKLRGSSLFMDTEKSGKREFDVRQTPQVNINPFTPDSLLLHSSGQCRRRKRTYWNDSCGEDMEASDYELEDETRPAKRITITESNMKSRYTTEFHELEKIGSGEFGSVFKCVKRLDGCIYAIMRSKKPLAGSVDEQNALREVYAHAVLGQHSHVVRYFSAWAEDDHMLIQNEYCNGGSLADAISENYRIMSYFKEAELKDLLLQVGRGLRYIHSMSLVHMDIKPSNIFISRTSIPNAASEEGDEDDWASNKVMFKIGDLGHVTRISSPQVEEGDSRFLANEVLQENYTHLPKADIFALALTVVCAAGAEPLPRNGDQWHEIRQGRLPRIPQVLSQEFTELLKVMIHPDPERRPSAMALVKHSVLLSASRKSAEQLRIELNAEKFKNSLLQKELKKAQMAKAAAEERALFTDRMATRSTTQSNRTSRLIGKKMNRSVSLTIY
hK5 inh: inhibitors of human kallikrein 5; Q9Y337; recombinant hK5, fluorogenic AMC substrate cleavage; inhibition, % at 5 µM; 210,000 compounds, 0.59% hits; AID 873;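 active = inhibition of 40% or more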
Large screens that a line does not name were inactive.

Cc1ccc(CNC(=O)C2CCCN(c3nc4ccsc4c(=O)s3)C2)cc1 (stereo not given)	none
COc1ccccc1NC(=O)c1ccc(NC(=O)COC(=O)C2(C)CC2(Cl)Cl)cc1 (stereo not given)	none
CC1(C)CC(=O)C=C(NCCO)C1	none
CCCCCCCCNC1=CC(=O)CC(C)(C)C1	hK5 inh 50
CCOC(=O)c1nnsc1Nc1ccc(C)c(C)c1	none
CCN(C(=O)COC(=O)c1cc(-c2ccccc2)nn1-c1ccccc1)C1CCS(=O)(=O)C1 (stereo not given)	Wee1 degr inh 10.0
C=CCn1c(Cc2cccs2)nnc1SCC(=O)Nc1ccc(OC)c(OC)c1	none
CCOc1ccc2oc(C(=O)OC(C(=O)NC(N)=O)C(C)C)c(C)c2c1 (stereo not given)	none
CC(=O)c1cc(CN2CCN(Cc3ccccc3)C(CCO)C2)cs1 (stereo not given)	none (no result: hK5 inh)
Cc1ccc(NC(=O)CN(c2cc(C)cc(C)c2)S(=O)(=O)c2c(C)noc2C)nc1	hK5 inh 40
COc1ccc(NC(=O)Nc2cccnc2)c(OC)c1	none (no result: hK5 inh)
CC(C)CCc1noc(CN(CC2CCC2)CC2CCCO2)n1 (stereo not given)	none
Cc1c(Cl)cccc1NC(=S)N1CCC(C(N)=O)(N2CCCCC2)CC1	none
O=C(CN(CC1CCCO1)C(=O)CCC(=O)Nc1ccccn1)NCC1CCCO1 (stereo not given)	none
COC(=O)c1ccc(NCC(=O)Nc2cc(C)cc(C)c2)cc1	FXIIa inh 1536 57
COc1ccc(Cl)c(S(=O)(=O)N2CCCC2)c1	hK5 inh 68
NC(=O)NC(=O)CC1S/C(=N/N=C2\CSC(=O)N2)NC1=O (stereo not given)	none
Cc1cccc(N2N=C(C(=O)N3CC(=O)Nc4ccccc43)CCC2=O)c1	FXIIa inh 1536 44
COc1ccc(Nc2oc(-c3ccc(Cl)cc3)nc2C#N)cc1	none
O=C(CC1(O)C(=O)Nc2ccc(Br)cc21)c1ccc2c(c1)OCO2 (stereo not given)	Thrombin inh 50
CC(C)(C)c1ccc(OCc2nc(-c3ccccn3)no2)c(Br)c1	hK5 inh 44
O=C(CO/N=C/c1ccccc1O)N1CCc2ccccc21	hK5 inh 44.5
CCC(=O)Nc1ccccc1C(=O)C(=O)Nc1ccccc1	none
CCCn1c(SCC(=O)Nc2cccc(S(=O)(=O)N(C)C)c2)nc2ccccc2c1=O	none
Cc1cc(/C=C2\SC(=S)N(C)C2=O)c(C)n1-c1cccc(O)c1	FXIa inh 1536 65
O=C(O)c1ccc(-c2nc(-c3ccccc3)cs2)cc1	Wee1 degr inh 9.6
Cn1c(Sc2ccc([N+](=O)[O-])cc2C(F)(F)F)nnc1-c1ccccc1	none
CN(C(=O)COC(=O)c1ccc2[nH]c3c(c2c1)CCCC3)C1CCS(=O)(=O)C1 (stereo not given)	none
COc1cccc(NC(=O)CN(C)CC(=O)NC(C)c2ccccc2)c1 (stereo not given)	Wee1 degr inh 8.9
COC(=O)CN1C(=O)C(O)(CC(=O)c2cccc(Br)c2)c2ccccc21 (stereo not given)	none
CCOC(=O)C1(Cc2cccc(F)c2)CCN(C(=O)Cn2cnnn2)CC1	FXIIa inh 1536 45
CCCCS(=O)(=O)c1sc2nc3c(cc2c1N)CCCC3	hK5 inh 42.2
Cc1nc(-c2ccccc2OC(F)(F)F)[nH]c(=O)c1Cl	Wee1 degr inh 9.2
O=C1CSC(c2cn(-c3ccccc3)nc2-c2cc3ccccc3oc2=O)N1Cc1ccco1 (stereo not given)	hK5 inh 153
Cn1c(SCC(=O)NCc2cccs2)nnc1-c1cccs1	hK5 inh 52
CC12CC3CC(C)(C1)CC(Nc1nc(N4CCOCC4)nc4ccccc14)(C3)C2	none
Cc1ccc(C(=O)NC(=S)N2CCN(C(=O)OC(C)(C)C)CC2)cc1Br	none
O=C(c1ccc2c(=O)n3c(nc2c1)CCCCC3)N1CCN(Cc2ccccc2)CC1	none
CCOC(=O)C1(Cc2cccc(F)c2)CCN(CCCn2cccn2)CC1	none
COc1ccccc1NS(=O)(=O)c1cc(NC(=O)Nc2ccccc2)ccc1N1CCCCC1	hK5 inh 53
Clc1cc2c(nn1)Nc1ccccc1S2	none
Oc1ccc(-c2cn3ccccc3n2)cc1	none
CCOc1cc(/C=C(/C#N)C(=O)Nc2ccc(O)cc2)cc(Br)c1O	none
CCC(=O)n1nc(-c2ccccc2)nc1SCC(=O)Nc1ccc(C)cc1	Thrombin inh 52
CCN(CC)S(=O)(=O)c1ccc(Cl)c(C(=O)Oc2cccnc2)c1	none
Cc1ccc(N(C(=O)Cc2cccs2)C(C(=O)NC2CCCCC2)c2ccccn2)cc1C (stereo not given)	none
N#CCSc1ccc(-c2nc3ccccc3[nH]2)cn1	none
CCc1cccc(NC(=O)Cc2ccc([N+](=O)[O-])cc2)c1	FXIa inh 1536 40.9, hK5 inh 51.5
